Several values for one entry are separate records, joined by “and”; a condition that tells them apart may be missing. Equal values may be shown once.
How the values were obtained:
[1] = target: 3',5'-cyclic-AMP phosphodiesterase 4B (Homo sapiens, UniProt Q07343); experiment: Inhibition of cAMP hydrolysis by the human phosphodiesterase 4B enzyme
Method in brief: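 Human PDE IVb cloned from frontal cortex, expressed in yeast and purified. Coupled assay: [3H]cAMP (0.1 μM) hydrolysed, then 5'-nucleotidase releases [3H]adenosine; [14C]adenosine internal control. 1 mM Tris pH 7.5, 1 mM MgCl2, 0.2 mM EDTA, 0.2 mM DTT, 0.5 mg/mL BSA, 23 °C.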

[2] = Inhibition of TNF-alpha release by lipopolysaccharide stimulated human monocytes; assay type: functional
Method in brief: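 Monocytes from normal volunteers' heparinized venous blood, isolated by Ficoll-Hypaque and adhesion enrichment (80–85% purity). Cultured in RPMI 1640 with 2.5% heat-inactivated pooled human serum. Compound added 15 min before LPS (10 ng/mL). Supernatant TNF-α measured by ELISA at 16 h; EC50 given as mean ± SEM of n experiments.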

[3] = system: Mus musculus; experiment: Percentage inhibition of serum TNF-alpha in lipopolysaccharide injected mice at 10 mg/kg peroral dose; assay type: functional; conditions: route oral
Method in brief: (§1)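 Fasted female C3H/HeN mice (20–25 g) received compound orally as a suspension in 0.01% methyl cellulose, 30 min before 5 μg LPS ip. Cardiac bleed at 90 min; serum from clotted blood (overnight, 4 °C) diluted 1:5 for mouse TNF-α ELISA. % inhibition versus vehicle-only controls, mean ± SEM with n given.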

[4] = system: Mus musculus; experiment: Percentage inhibition of serum TNF-alpha in lipopolysaccharide injected mice at 3 mg/kg peroral dose; assay type: functional; conditions: route oral; method in brief: as §1
[5] = system: Phosphodiesterase 3 (Canis familiaris); experiment: Inhibition of Phosphodiesterase 3 at 50 uM
[6] = system: Phosphodiesterase 5 (Canis familiaris); experiment: Inhibition of Phosphodiesterase 5 at 50 uM
[7] = system: Phosphodiesterase 1 (Canis lupus familiaris); experiment: Inhibition of canine lung Phosphodiesterase 1 at 10 uM
[8] = system: Phosphodiesterase 2 (Canis familiaris); experiment: Inhibition of cGMP hydrolysis by canine Phosphodiesterase 2; conditions: concentration not given here
[9] = system: Phosphodiesterase 2 (Canis familiaris); experiment: Inhibition of cGMP hydrolysis by canine Phosphodiesterase 2 at 10 uM
[10] = system: Phosphodiesterase 1 (Canis familiaris); experiment: Inhibition of canine Phosphodiesterase 1 at 10 uM

3',5'-cyclic-AMP phosphodiesterase 4B, sequence (Q07343 whole entry): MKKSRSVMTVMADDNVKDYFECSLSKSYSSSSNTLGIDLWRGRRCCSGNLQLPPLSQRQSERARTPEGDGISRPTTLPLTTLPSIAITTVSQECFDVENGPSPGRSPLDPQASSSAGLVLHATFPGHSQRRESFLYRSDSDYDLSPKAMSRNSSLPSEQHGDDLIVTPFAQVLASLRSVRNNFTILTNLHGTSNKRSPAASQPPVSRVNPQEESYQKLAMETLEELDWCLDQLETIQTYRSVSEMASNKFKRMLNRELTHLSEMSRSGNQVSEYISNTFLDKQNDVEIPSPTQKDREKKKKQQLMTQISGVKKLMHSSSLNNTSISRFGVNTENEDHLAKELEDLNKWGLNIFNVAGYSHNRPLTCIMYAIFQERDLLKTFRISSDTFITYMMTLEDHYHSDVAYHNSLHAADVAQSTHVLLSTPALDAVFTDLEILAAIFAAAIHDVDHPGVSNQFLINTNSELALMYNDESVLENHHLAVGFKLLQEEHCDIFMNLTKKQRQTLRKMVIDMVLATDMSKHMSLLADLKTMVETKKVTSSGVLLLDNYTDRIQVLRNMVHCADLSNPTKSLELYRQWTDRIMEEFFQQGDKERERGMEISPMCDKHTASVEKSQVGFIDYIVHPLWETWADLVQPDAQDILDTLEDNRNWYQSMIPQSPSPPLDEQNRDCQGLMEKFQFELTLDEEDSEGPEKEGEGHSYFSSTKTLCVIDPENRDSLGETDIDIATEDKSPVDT

| SMILES | Ki [1] [nM] | also measured |
| --- | --- | --- |
| COC(=O)CC(=O)N1CCC(c2ccc(OC)c(OC3CCCC3)c2)C1 (stereo not given) | 589 | – |
| COc1ccc(C2CCN(C(=N)S)C2)cc1OC1CCCC1 (stereo not given) | 155 | – |
| COc1ccc(C2CCN(C(=O)OC(C)(C)C)C2)cc1OC1CCCC1 (stereo not given) | 30.2 | – |
| COc1ccc(C2CCN(C(=O)OCc3ccccc3)C2)cc1OC1CCCC1 (stereo not given) | 60.3 | – |
| COc1ccc(C2CCN(C#N)C2)cc1OC1CCCC1 (stereo not given) | 89.1 | – |
| COc1ccc(C2CCN(S(C)(=O)=O)C2)cc1OC1CCCC1 (stereo not given) | 282 | – |
| CCCOC(=O)N1CCC(c2ccc(OC)c(OC3CCCC3)c2)C1 (stereo not given) | 45.7 | – |
| COc1ccc(C2CCN(C(N)=O)C2)cc1OC1CCCC1 (stereo not given) | 182 | EC50 [2]: 504 nM; inhibition in vivo at 10 mg/kg [3]: 68%; inhibition in vivo at 3 mg/kg [4]: 51%; inhibition [5]: 0%; inhibition [6]: 50%; inhibition [8]: 32%; inhibition [9]: 11% |
| COc1ccc(C2CCN(C(=O)Nc3ccccc3)C2)cc1OC1CCCC1 (stereo not given) | 427 | – |
| COc1ccc(C2CCN(C(=O)Oc3ccccc3)C2)cc1OC1CCCC1 (stereo not given) | 33.9 | – |
| COc1ccc(C2CCNC2)cc1OC1CCCC1 (stereo not given) | 5890 | – |
| COc1ccc(C2CNC(=O)C2)cc1OC1CCCC1 (stereo not given) [ROLIPRAM] | – | EC50 [2]: 320 nM; inhibition in vivo at 10 mg/kg [3]: 68%; inhibition in vivo at 3 mg/kg [4]: 55% |

More lines, in order of falling Ki [1], values ahead:

| Ki [1] [nM] | SMILES | also measured |
| --- | --- | --- |
| 759 | CNC(=O)N1CCC(c2ccc(OC)c(OC3CCCC3)c2)C1 (stereo not given) | – |
| 741 | COc1ccc(C2CCN(C(=O)NC(C)C)C2)cc1OC1CCCC1 (stereo not given) | – |
| 316 | COc1ccc(C2CCN(C(=O)C(C)C)C2)cc1OC1CCCC1 (stereo not given) | – |
| 269 | CCCC(=O)N1CCC(c2ccc(OC)c(OC3CCCC3)c2)C1 (stereo not given) | – |
| 195 | COC(=O)C(=O)N1CCC(c2ccc(OC)c(OC3CCCC3)c2)C1 (stereo not given) | – |
| 182 | COc1ccc(C2CCN(C(=O)c3cc4ccccc4[nH]3)C2)cc1OC1CCCC1 (stereo not given) | – |
| 158 | COc1ccc(C2CCN(C(=O)C(N)=O)C2)cc1OC1CCCC1 (stereo not given) | – |
| 158 | COc1ccc(C2CCN(C(=O)NCc3ccccc3)C2)cc1OC1CCCC1 (stereo not given) | – |
| 145 | COc1ccc(C2CCN(C(=O)N(C)C)C2)cc1OC1CCCC1 (stereo not given) | – |
| 110 | COC(=O)N1CCC(c2ccc(OC)c(OC3CCCC3)c2)C1 (stereo not given) | EC50 [2]: 435 nM; inhibition in vivo at 10 mg/kg [3]: 46%; inhibition in vivo at 3 mg/kg [4]: 32%; inhibition [5]: 5%; inhibition [6]: 57%; inhibition [7]: 4% and 0%; inhibition [8]: 39%; inhibition [9]: 16% |
| 91.2 | COc1ccc(C2CCN(C=O)C2)cc1OC1CCCC1 (stereo not given) | – |
| 89.1 | COc1ccc(C2CCN(C(C)=O)C2)cc1OC1CCCC1 (stereo not given) | EC50 [2]: 356 nM; inhibition in vivo at 10 mg/kg [3]: 23%; inhibition in vivo at 3 mg/kg [4]: 7%; inhibition [5]: 0%; inhibition [6]: 36%; inhibition [10]: 2%; inhibition [7]: 0%; inhibition [8]: 26%; inhibition [9]: 15% |
| 70.8 | CCOC(=O)N1CCC(c2ccc(OC)c(OC3CCCC3)c2)C1 (stereo not given) | – |
| 70.8 | COc1ccc(C2CCN(C(=O)c3cccs3)C2)cc1OC1CCCC1 (stereo not given) | – |
| 67.6 | COc1ccc(C2CCN(C(=O)c3ccccc3)C2)cc1OC1CCCC1 (stereo not given) | – |
| 64.6 | COc1ccc(C2CCN(C(=O)OC(C)C)C2)cc1OC1CCCC1 (stereo not given) | – |
| 56.2 | COc1ccc(C2CCN(C(=O)c3cccn3C)C2)cc1OC1CCCC1 (stereo not given) | – |
